These results are taken from publication PMC5726935 (Nature chemical biology, 2017).

Data set [1] has as its system TLR1/2/6, TLR3, TLR4, TLR5, TLR7, and TLR9 HEK-Blue. The data set is described as follows: TLR selectivity assay in HEK-Blue TLR-overexpressing cells. It counts as cell-based, human. Conditions: 1 μM compound, TLR-specific agonists.
The target in data set [2] is T1, TLR7 (Homo sapiens, UniProt Q9NYK1).
T1 sequence (Q9NYK1 27-1049): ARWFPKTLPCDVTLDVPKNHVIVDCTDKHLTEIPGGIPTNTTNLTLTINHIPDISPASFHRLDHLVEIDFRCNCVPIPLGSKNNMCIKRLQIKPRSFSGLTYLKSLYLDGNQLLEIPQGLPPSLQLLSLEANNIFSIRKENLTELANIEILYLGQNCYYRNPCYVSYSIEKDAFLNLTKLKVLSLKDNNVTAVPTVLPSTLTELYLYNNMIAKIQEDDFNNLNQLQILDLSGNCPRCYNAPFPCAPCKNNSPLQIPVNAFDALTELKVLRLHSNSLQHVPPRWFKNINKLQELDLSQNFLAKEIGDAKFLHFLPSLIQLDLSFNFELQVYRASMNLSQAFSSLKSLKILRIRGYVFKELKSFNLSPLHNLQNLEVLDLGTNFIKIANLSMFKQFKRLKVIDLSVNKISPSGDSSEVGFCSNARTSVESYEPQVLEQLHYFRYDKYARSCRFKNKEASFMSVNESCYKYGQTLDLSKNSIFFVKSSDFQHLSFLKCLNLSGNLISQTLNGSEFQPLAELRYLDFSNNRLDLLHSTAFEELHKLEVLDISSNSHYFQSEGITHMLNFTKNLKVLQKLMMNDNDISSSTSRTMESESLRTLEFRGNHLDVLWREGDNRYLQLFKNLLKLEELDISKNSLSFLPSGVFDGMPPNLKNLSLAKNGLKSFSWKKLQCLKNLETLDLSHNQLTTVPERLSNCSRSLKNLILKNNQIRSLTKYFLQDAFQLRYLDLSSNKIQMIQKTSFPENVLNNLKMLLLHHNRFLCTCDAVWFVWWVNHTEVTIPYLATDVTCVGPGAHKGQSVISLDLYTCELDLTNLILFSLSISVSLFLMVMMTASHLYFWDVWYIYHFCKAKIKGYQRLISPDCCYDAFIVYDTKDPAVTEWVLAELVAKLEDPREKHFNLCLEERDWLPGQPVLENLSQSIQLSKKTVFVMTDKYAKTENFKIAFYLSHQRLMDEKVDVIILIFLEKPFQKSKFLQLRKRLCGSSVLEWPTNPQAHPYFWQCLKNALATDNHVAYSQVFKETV
Description: SEAP assay in HEK-Blue TLR7 cells activated by R848. The data set is classed as cell-based. The settings on record: concentrations up to 75 μM.

Data set [3] has as its system HEK-Blue TLR8 cells. Description: WST-1 cell proliferation. The data set is classed as cell-based, human. The settings on record: HEK-Blue TLR8 cell line. (Tetrazolium assays rely on reduction of a dye to a coloured formazan, in cell work by metabolically active cells.)
The test system of data set [4] is TLR8. The data set is described as follows: RT-PCR of IL-8 and TNF-α mRNA in R848 treated HEK-Blue TLR8 cells. It counts as cell-based, human.
Data set [5] relates to TLR8. The data set is described as follows: ELISA of R848-induced TNF-α production in differentiated THP-1 cells. The data set is classed as cell-based, human. The gist of the method:
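PMA-differentiated THP-1 (100 ng/mL PMA) seeded at 2 × 10^6 cells/well in supplemented RPMI and left 24 h at 37 °C, 5% CO2 to adhere. Medium then switched to unsupplemented RPMI. […] After 24 h, TNF-α in the culture supernatant was quantified by sandwich ELISA kit.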
For orientation: ELISA stands for enzyme-linked immunosorbent assay.

Data set [6] relates to TLR8. Description: R848-induced TNF-α production in human PBMC. The data set is classed as cell-based. The settings on record: 1 μg/mL R848, dose-dependent.
The subject of data set [7] is synovial cells from OA patients. The data set is described as follows: Spontaneous cytokine release from synovial cells of OA patients. It counts as cell-based, human. Conditions: synovial membrane cultures, 24 h. The gist of the method: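 OA synovial cells were isolated from synovial membrane taken at joint replacement and cultured at 1 × 10^6 cells/mL in RPMI 1640. After 24 h, test compound was added at 0, 10, 20, 40 or 80 μM, with chloroquine as positive control. After a further 24 h, TNF-α was measured in cleared supernatant, and IL-1β in cell lysate (EDTA, protease inhibitor) after PBS washes.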

The subject of data set [8] is PBMC from RA patients. The data set is described as follows: TNF-α production in PBMC from RA patients. The data set is classed as cell-based, human. In outline:
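PBMC came from four RA patients (2010 ACR criteria) and one AOSD patient, isolated by density-gradient centrifugation. Cells were cultured at 3 × 10^6 cells/mL in RPMI 1640, with test compounds at 0, 10, 40, 80 μM or 0, 2.5, 10, 20, 40 μM. TNF-α was measured in cleared supernatants after 24 h.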

Data set [9] deals with synovial cells isolated from osteoarthritis (OA) patients. The data set is described as follows: Cytotoxicity on synovial cells from OA patients. The data set is classed as cell-based, human. Conditions: up to 100 μM.

Usually IC50 stands for the concentration needed to halve the response being measured. Turning to `Cc1cccc(-c2ccnc3c(C(N)=O)cnn23)c1` [CU-CPT8m, 7-m-Tolylpyrazolo[1,5-a]pyrimidine-3-carboxamide], the “inhibition of TLRs other than TLR8” value in data set [1] is “did not show significant inhibition of any TLR other than TLR8”. For the same molecule, the “TLR7 signaling (TLR7-mediated NF-κB activation)” value in data set [2] is given as “not affected”. The cytotoxicity entry in [3] was “negligible cytotoxicity”. Moreover, in data set [4] (1 μM compound), the “elevation of IL-8 mRNA level induced by R848” value is “completely abolished” and the “elevation of TNF-α mRNA level induced by R848” value is “completely abolished”. Also, in data set [5] (Homo sapiens, THP-1, 24 h, read-out: IC50, R848-induced TNF-α production), the IC50 stood at 90 ± 10 nM. Besides, the “R848-induced TNF-α secretion” value in data set [6] is “reversed”. For the same molecule, in [7], the “spontaneous release of IL-1β” value is given as “significant inhibitory effects” and the “spontaneous release of TNF-α” value is “significant inhibitory effects”. Further, the TNF-α level entry in data set [8] (PBMCs from RA patients (and one AOSD patient), dose-dependent) is listed as “significantly suppressed”. The cytotoxicity result in data set [9] is “little cytotoxicity”.

In the case of `O=C(O)c1cnn2c(-c3cccc(C(F)(F)F)c3)ccnc12` [compound 6, 7-(3-(Trifluoromethyl)phenyl)pyrazolo[1,5-a]pyrimidine-3-carboxylic acid], in [4] (10 μM compound), the “inhibition of R848-induced IL-8 mRNA level” value is recorded as “negligible inhibition” and the “inhibition of R848-induced TNF-α mRNA level” value is recorded as “negligible inhibition”. Also, the “inhibition of R848-induced TNF-α production” value in data set [5] (THP-1, 10 μM compound) is “failed to show significant inhibition”. Moreover, the “R848-induced TNF-α secretion” value in [6] is “not by 6”. In addition, the “inhibition of TNF-α level” value in data set [8] (PBMCs from RA patients, up to 80 μM) was “did not show significant inhibition”.
